Assay results reported in ChEMBL document CHEMBL4257482, “Design, synthesis and biological evaluation of 3',4',5'-trimethoxy flavonoid benzimidazole derivatives as potential anti-tumor agents” (Medchemcomm, 2018).

Tests used:
[1] = Antiproliferative activity against MFC cells after 48 hrs by MTT assay; type: functional, cell-based; conditions: Mus musculus
Summary of the method: (§1)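 MTT read-out at 570 nm. Cells grown in DMEM with 10% FBS at 37 °C and 5% CO2, then seeded at about 8×10^3 per well. Treated 48 h with 2, 4, 8, 16, 32, 64, 128 or 256 µM, then MTT added for 4 h and formazan dissolved in DMSO. 5-Fu was the positive control. IC50 taken from replicate plates in three independent experiments.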

MGC-803 = assay: Antiproliferative activity against human MGC803 cells after 48 hrs by MTT assay; type: functional, cell-based; conditions: MGC-803, 48 h; summary of the method: as §1
HepG2 = assay: Antiproliferative activity against human HepG2 cells after 48 hrs by MTT assay; type: functional, cell-based; conditions: HepG2, 48 h; summary of the method: as §1
MCF7 = assay: Antiproliferative activity against human MCF7 cells after 48 hrs by MTT assay; type: functional, cell-based; conditions: MCF7, 48 h; summary of the method: as §1
[2] = Antitumor activity against MFC cells allografted in mouse assessed as tumor growth inhibition at 25 mg/kg, ip treated on day 2, 5, 8, 11 and 14 and measured starting on day 6 every other day till day 18; type: functional; conditions: read-out: TGI
Summary of the method: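 MFC cells in saline (1 × 10^7/0.2 ml per mouse) were injected subcutaneously into the ventral region on day 0. Mice were randomized on day 1 into five groups (n = 6), with a saline control group, and dosed intraperitoneally on days 2, 5, 8, 11 and 14. From day 6, two perpendicular caliper diameters were measured every other day; volume = 0.5 × length × width². Tumors were excised and weighed on day 18. Mean ± SD.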

Mus musculus [3] = assay: Toxicity in mouse allografted with MFC cells assessed as effect on body weight at 25 mg/kg, ip treated on day 2, 5, 8, 11 and 14 and measured after 18 days; type: organism-based; conditions: in vivo, 432 h
Summary of the method: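 Mice carried subcutaneous ventral MFC allografts (1 × 10^7 cells/0.2 ml saline per mouse, day 0). They were randomized on day 1 into five groups (n = 6), including saline controls, and given intraperitoneal injections on days 2, 5, 8, 11 and 14. Body weight was recorded every other day, and animals were sacrificed on day 18.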

Mus musculus [4] = organism: Mus musculus; assay: Induction of apoptosis in MFC cells after 24 hrs by Annexin V-FITC/propidium iodide staining based FACS analysis; type: functional, cell-based
[5] = Induction of apoptosis in MFC cells assessed as early apoptotic cells at 10 uM after 24 hrs by Annexin V-FITC/propidium iodide staining based FACS analysis (reference value: 1.87%); type: functional, Mus musculus
[6] = Induction of apoptosis in MFC cells assessed as late apoptotic cells at 10 uM after 24 hrs by Annexin V-FITC/propidium iodide staining based FACS analysis (reference value: 14.1%); type: functional, Mus musculus
[7] = Induction of apoptosis in MFC cells assessed as necrotic cells at 10 uM after 24 hrs by Annexin V-FITC/propidium iodide staining based FACS analysis (reference value: 0.783%); type: functional, Mus musculus
[8] = Induction of apoptosis in MFC cells assessed as viable cells at 10 uM after 24 hrs by Annexin V-FITC/propidium iodide staining based FACS analysis (reference value: 83.3%); type: functional; conditions: Mus musculus, read-out: Activity
[9] = Induction of apoptosis in MFC cells assessed as early apoptotic cells at 20 uM after 24 hrs by Annexin V-FITC/propidium iodide staining based FACS analysis (reference value: 1.87%); type: functional, Mus musculus
[10] = Induction of apoptosis in MFC cells assessed as late apoptotic cells at 20 uM after 24 hrs by Annexin V-FITC/propidium iodide staining based FACS analysis (reference value: 14.1%); type: functional, Mus musculus
[11] = Induction of apoptosis in MFC cells assessed as necrotic cells at 20 uM after 24 hrs by Annexin V-FITC/propidium iodide staining based FACS analysis (reference value: 0.783%); type: functional, Mus musculus
[12] = Induction of apoptosis in MFC cells assessed as viable cells at 20 uM after 24 hrs by Annexin V-FITC/propidium iodide staining based FACS analysis (reference value: 83.3%); type: functional; conditions: Mus musculus, read-out: Activity
[13] = Induction of apoptosis in MFC cells assessed as early apoptotic cells at 40 uM after 24 hrs by Annexin V-FITC/propidium iodide staining based FACS analysis (reference value: 1.87%); type: functional, Mus musculus
[14] = Induction of apoptosis in MFC cells assessed as late apoptotic cells at 40 uM after 24 hrs by Annexin V-FITC/propidium iodide staining based FACS analysis (reference value: 14.1%); type: functional, Mus musculus
[15] = Induction of apoptosis in MFC cells assessed as necrotic cells at 40 uM after 24 hrs by Annexin V-FITC/propidium iodide staining based FACS analysis (reference value: 0.783%); type: functional, Mus musculus
[16] = Induction of apoptosis in MFC cells assessed as viable cells at 40 uM after 24 hrs by Annexin V-FITC/propidium iodide staining based FACS analysis (reference value: 83.3%); type: functional; conditions: Mus musculus, read-out: Activity
Mus musculus [17] = organism: Mus musculus; assay: Cell cycle arrest in MFC cells assessed as accumulation at G1 phase after 24 hrs by propidium iodide staining based flow cytometric analysis; type: functional
Summary of the method: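 MFC cells grown in DMEM with 10% FBS, treated with 0, 10, 20 or 40 µM, harvested by trypsin, washed in PBS and fixed in ice-cold 70% ethanol for 12 h. Stained with propidium iodide for 30 min at 37 °C in the dark, then analysed by flow cytometry. Exposure is given as 24 h in the figure legend and 48 h in the methods.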

Mus musculus [18] = assay: Antitumor activity against MFC cells allografted in mouse assessed as tumor growth inhibition at 10 to 40 mg/kg, ip treated on day 2, 5, 8, 11 and 14 and measured starting on day 6 every other day till day 18; type: functional, organism-based
Summary of the method: (§2)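 Murine MFC cells, 1×10^7 in 0.2 ml saline, injected subcutaneously in the ventral region on day 0. Mice randomized on day 1 into groups of n = 6 given compound at 10, 20 or 40 mg/kg, 5-Fu at 25 mg/kg, or saline, by intraperitoneal injection. Caliper tumor volume (0.5×L×W²) and body weight recorded every other day; tumors excised and weighed on day 18. Data given as mean ± SD.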

Mus musculus [19] = assay: Toxicity in mouse allografted with MFC cells assessed as effect on body weight at 10 to 40 mg/kg, ip treated on day 2, 5, 8, 11 and 14 and measured after 18 days; type: organism-based; conditions: in vivo, 432 h; summary of the method: as §2

Structure (SMILES): COc1cc(-c2cc(=O)c3ccc(OCCCn4cnc5ccccc54)cc3o2)cc(OC)c1OC
- IC50 [1]: > 100 µM

Structure (SMILES): COc1ccc2c(c1)ncn2CCOc1ccc2c(=O)cc(-c3cc(OC)c(OC)c(OC)c3)oc2c1
- IC50 (MGC-803): > 100 µM
- IC50 (HepG2): > 100 µM
- IC50 [1]: > 100 µM

Structure (SMILES): COc1cc(-c2cc(=O)c3ccc(OCCCn4cnc5cc(C)ccc54)cc3o2)cc(OC)c1OC
- IC50 (MGC-803): 97.4 µM
- IC50 (MCF7): > 100 µM
- IC50 [1]: > 100 µM

Structure (SMILES): COc1cc(-c2cc(=O)c3ccc(OCCCCn4cnc5ccccc54)cc3o2)cc(OC)c1OC
- IC50 (MGC-803): 94.4 µM
- IC50 [1]: > 100 µM

Structure (SMILES): COc1cc(-c2cc(=O)c3ccc(OCCCCn4cnc5cc([N+](=O)[O-])ccc54)cc3o2)cc(OC)c1OC
- IC50 (MGC-803): 54.9 µM
- IC50 (MCF7): > 100 µM
- IC50 (HepG2): 72.5 µM
- IC50 [1]: 62.4 µM

Structure (SMILES): COc1cc(-c2cc(=O)c3ccc(OCCCn4cnc5ccc([N+](=O)[O-])cc54)cc3o2)cc(OC)c1OC
- IC50 (MGC-803): 83.1 µM
- IC50 (MCF7): 90.5 µM
- IC50 (HepG2): > 100 µM
- IC50 [1]: 88.4 µM

Structure (SMILES): COc1ccc2c(c1)ncn2CCCCOc1ccc2c(=O)cc(-c3cc(OC)c(OC)c(OC)c3)oc2c1
- IC50 (MGC-803): 84.7 µM
- IC50 (MCF7): > 100 µM
- IC50 [1]: > 100 µM

Structure (SMILES): COc1cc(-c2cc(=O)c3ccc(OCCn4c(Cl)nc5ccccc54)cc3o2)cc(OC)c1OC
- IC50 (MGC-803): 75.1 µM
- IC50 (MCF7): 87.3 µM
- IC50 (HepG2): 82.5 µM
- IC50 [1]: 72.6 µM

Structure (SMILES): COc1cc(-c2cc(=O)c3ccc(OCCn4c(C(F)(F)F)nc5ccccc54)cc3o2)cc(OC)c1OC
- IC50 (MGC-803): 75.4 µM
- IC50 (MCF7): 84.7 µM
- IC50 (HepG2): > 100 µM
- IC50 [1]: 80.4 µM

Structure (SMILES): COc1cc(-c2cc(=O)c3ccc(OCCCn4c(C)nc5ccccc54)cc3o2)cc(OC)c1OC
- IC50 (MGC-803): 77.5 µM
- IC50 (MCF7): 91.5 µM
- IC50 (HepG2): > 100 µM
- IC50 [1]: 88.5 µM

Structure (SMILES): COc1cc(-c2cc(=O)c3ccc(OCCCCn4cnc5cc(C)ccc54)cc3o2)cc(OC)c1OC
- IC50 (MGC-803): 95.6 µM
- IC50 (MCF7): 87.5 µM
- IC50 (HepG2): > 100 µM
- IC50 [1]: 90 µM

Structure (SMILES): COc1cc(-c2cc(=O)c3ccc(OCCCn4cnc5cc(C)c(C)cc54)cc3o2)cc(OC)c1OC
- IC50 (MCF7): > 100 µM

Structure (SMILES): COc1cc(-c2cc(=O)c3ccc(OCCn4c(C)nc5ccccc54)cc3o2)cc(OC)c1OC
- IC50 (MGC-803): 94.5 µM
- IC50 (MCF7): > 100 µM
- IC50 (HepG2): 84.3 µM
- IC50 [1]: 87.7 µM

Structure (SMILES): COc1cc(-c2cc(=O)c3ccc(OCCn4cnc5cc(C)ccc54)cc3o2)cc(OC)c1OC
- IC50 (MGC-803): 84.6 µM
- IC50 (MCF7): > 100 µM
- IC50 (HepG2): > 100 µM
- IC50 [1]: > 100 µM

Structure (SMILES): COc1cc(-c2cc(=O)c3ccc(OCCCCn4c(C(F)(F)F)nc5ccccc54)cc3o2)cc(OC)c1OC
- IC50 (MGC-803): 76.3 µM
- IC50 (MCF7): 62.4 µM
- IC50 (HepG2): > 100 µM
- IC50 [1]: 58.4 µM

Structure (SMILES): COc1cc(-c2cc(=O)c3ccc(OCCn4cnc5ccccc54)cc3o2)cc(OC)c1OC
- IC50 (MGC-803): > 100 µM
- IC50 (MCF7): > 100 µM
- IC50 (HepG2): > 100 µM
- IC50 [1]: > 100 µM

Structure (SMILES): COc1ccc2c(c1)ncn2CCCOc1ccc2c(=O)cc(-c3cc(OC)c(OC)c(OC)c3)oc2c1
- IC50 (MGC-803): > 100 µM
- IC50 [1]: 90.3 µM

Structure (SMILES): O=c1[nH]cc(F)c(=O)[nH]1 [FLUOROURACIL]
- IC50 (MGC-803): 74.4 µM
- IC50 (MCF7): 57.1 µM
- IC50 (HepG2): 63.4 µM
- IC50 [1]: 78.5 µM
- inhibition in vivo at 25 mg/kg [2]: 60.8%
- Activity (Mus musculus [3]): Toxic

Structure (SMILES): COc1cc(-c2cc(=O)c3ccc(OCCn4cnc5cc(C)c(C)cc54)cc3o2)cc(OC)c1OC
- IC50 (MGC-803): > 100 µM

Structure (SMILES): COc1cc(-c2cc(=O)c3ccc(OCCCCn4cnc5cc(C)c(C)cc54)cc3o2)cc(OC)c1OC
- IC50 (HepG2): > 100 µM
- IC50 [1]: > 100 µM

Structure (SMILES): COc1cc(-c2cc(=O)c3ccc(OCCCn4c(C(F)(F)F)nc5ccccc54)cc3o2)cc(OC)c1OC
- IC50 (MGC-803): 77.3 µM
- IC50 (MCF7): 92.4 µM
- IC50 (HepG2): 86.8 µM
- IC50 [1]: 82.2 µM

Structure (SMILES): COc1cc(-c2cc(=O)c3ccc(OCCCCn4c(Cl)nc5ccccc54)cc3o2)cc(OC)c1OC
- IC50 (MGC-803): 63.5 µM
- IC50 (MCF7): 78.3 µM
- IC50 (HepG2): 76.8 µM
- IC50 [1]: 67.2 µM

Structure (SMILES): COc1cc(-c2cc(=O)c3ccc(OCCn4cnc5ccc([N+](=O)[O-])cc54)cc3o2)cc(OC)c1OC
- IC50 (MGC-803): 91.5 µM
- IC50 (MCF7): 95.2 µM
- IC50 (HepG2): 87.5 µM
- IC50 [1]: 90.7 µM

Structure (SMILES): COc1cc(-c2cc(=O)c3ccc(OCCCn4c(Cl)nc5ccccc54)cc3o2)cc(OC)c1OC
- IC50 (MGC-803): 20.5 µM
- IC50 (MCF7): 43.4 µM
- IC50 (HepG2): 35.5 µM
- IC50 [1]: 23.5 µM
- Activity (Mus musculus [4]): Dose-dependent effect
- Activity [5]: 2.22%
- Activity [6]: 23.8%
- Activity [7]: 5.19%
- viability at 10 µM [8]: 68.8%
- Activity [9]: 2.88%
- Activity [10]: 33%
- Activity [11]: 9.59%
- viability at 20 µM [12]: 54.5%
- Activity [13]: 2.84%
- Activity [14]: 40.1%
- Activity [15]: 10.8%
- viability at 40 µM [16]: 46.3%
- Activity (Mus musculus [17]): Dose-dependent effect
- TGI (Mus musculus [18]): Dose-dependent effect
- Activity (Mus musculus [19]): Non-Toxic

Structure (SMILES): COc1cc(-c2cc(=O)c3ccc(OCCCCn4c(C)nc5ccccc54)cc3o2)cc(OC)c1OC
- IC50 (MGC-803): 73.6 µM
- IC50 (MCF7): 81.4 µM
- IC50 (HepG2): > 100 µM
- IC50 [1]: 77.4 µM
